As a reminder, the MIC is the lowest concentration found to suppress growth. A high value points to a less susceptible organism.

In ChEMBL document CHEMBL1151800, “Synthesis, biological evaluation and SAR study of novel pyrazole analogues as inhibitors of Mycobacterium tuberculosis” (2008) one finds MIC data, which are given here for 21 compounds.

Converted amounts (≈) assume the structure as drawn. Some results are limits rather than exact numbers.

The subject of this test is Mycobacterium tuberculosis. The test is described as follows: Antimycobacterial activity against Mycobacterium tuberculosis H37Rv ATCC 27294 after 21 to 28 days by twofold agar dilution method. It is filed as functional. A digest of the protocol:
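Twofold agar dilution on Middlebrook 7H11 agar with 10% OADC enrichment, compounds at […]. Each well received 10 μL of H37Rv suspension at 1.5 x 10⁵ cfu/mL grown in 7H9 broth with 10% ADC, giving a final inoculum of 1.5 x 10³ per well. Incubated 21–28 days. MIC read as lowest concentration completely inhibiting visible growth.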
A general note: In agar dilution, organisms are placed on agar that contains the substance at set levels.

In turn, `CC(C)c1[nH]n(-c2ccc(Cl)cc2)c(=O)c1C(=O)c1ccc(Cl)cc1` gave a minimal inhibitory concentration (MIC) of 32 µg/mL (≈ 85.3 µM). With `Cc1[nH]n(-c2ccc(Br)cc2)c(=O)c1C(=O)c1ccc(Cl)cc1` the figure was 4 µg/mL (≈ 10.2 µM); with `O=C(c1ccc(Cl)cc1)c1c(-c2ccccc2)[nH]n(-c2ccccc2)c1=O`, 32 µg/mL (≈ 85.4 µM).

`O=C(c1ccc(Cl)cc1)c1c(C(F)(F)F)[nH]n(-c2ccc(Cl)cc2)c1=O`: the minimal inhibitory concentration (MIC) is more than 64 µg/mL.

The compound `Cc1[nH]n(-c2ccc(C(C)C)cc2)c(=O)c1C(=O)c1ccc(Cl)cc1` came in with a minimal inhibitory concentration (MIC) of 16 µg/mL (≈ 45.1 µM). Compound `CC(C)c1[nH]n(-c2ccccc2)c(=O)c1C(=O)c1ccc(Cl)cc1` registered an MIC of 64 µg/mL (≈ 188 µM). For the compound `Cc1ccc(-n2[nH]c(-c3ccccc3)c(C(=O)c3ccc(Cl)cc3)c2=O)cc1`, the MIC worked out at 32 µg/mL (≈ 82.3 µM).

Consider `Cc1[nH]n(-c2ccc(F)cc2)c(=O)c1C(=O)c1ccc(Cl)cc1`, for which it took 12.5 µg/mL (≈ 37.8 µM) to inhibit growth (MIC). Compound `Cc1[nH]n(-c2ccc(Cl)cc2)c(=O)c1C(=O)c1ccc(Cl)cc1` showed an MIC of 6.25 µg/mL (≈ 18 µM).

In the case of `O=C(c1ccc(Cl)cc1)c1c(C(F)(F)F)[nH]n(-c2ccccc2)c1=O`, the MIC is more than 64 µg/mL. With `CC(C)c1ccc(-n2[nH]c(-c3ccccc3)c(C(=O)c3ccc(Cl)cc3)c2=O)cc1` the figure was 32 µg/mL (≈ 76.8 µM); with `O=C(c1ccc(Cl)cc1)c1c(-c2ccccc2)[nH]n(-c2ccc(Cl)cc2)c1=O`, 16 µg/mL (≈ 39.1 µM). In the case of `Cc1ccc(-n2nc(C)c(C(=O)c3ccc(Cl)cc3)c2O)cc1` it was 16 µg/mL (≈ 49 µM). With `Cc1c(C(=O)c2ccc(Cl)cc2)c(=O)n(-c2ccc(Cl)cc2)n1Cc1ccc(F)cc1`, the MIC turned out to be 32 µg/mL (≈ 70.3 µM). In the case of `Cc1c(C(=O)c2ccc(Cl)cc2)c(=O)n(-c2ccc(Cl)cc2)n1Cc1ccccc1` it was 16 µg/mL (≈ 36.6 µM); in that of `Cc1c(C(=O)c2ccc(Cl)cc2)c(=O)n(-c2ccccc2)n1C`, more than 100 µg/mL.

With `Cc1c(C(=O)c2ccc(Cl)cc2)c(=O)n(-c2ccccc2)n1Cc1ccc(F)cc1`, 32 µg/mL (≈ 76 µM) was the least that counted as inhibitory (MIC). Take `Cc1c(C(=O)c2ccc(Cl)cc2)c(=O)n(-c2ccc(Cl)cc2)n1Cc1ccc([N+](=O)[O-])cc1`: the minimal inhibitory concentration (MIC) stood at 32 µg/mL (≈ 66.3 µM). In the case of `Cc1c(C(=O)c2ccc(Cl)cc2)c(=O)n(-c2ccccc2)n1Cc1ccc([N+](=O)[O-])cc1` it was more than 32 µg/mL. For `Cc1nn(-c2ccccc2)c(O)c1C(=O)c1ccc(Cl)cc1`, the minimum inhibitory concentration (MIC) came out at 6.25 µg/mL (≈ 20 µM). With `Cc1c(C(=O)c2ccc(Cl)cc2)c(=O)n(-c2ccccc2)n1Cc1ccccc1` the figure was more than 64 µg/mL.
